This excerpt belongs to a sample that is enriched for hits.
T cruzi inh: T. cruzi replication inhibition; 300,000 tested, 1.4% active; inhibition, % (no concentration beside the values); T. cruzi beta-gal in NIH3T3, luminescence, 90 h;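 active means mean inhibition across valid replicates above about 55%, limit read from the data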;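 further: signal also drops with host cell toxicity which is not excluded here; higher percent means less beta-gal luminescence so fewer parasites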
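Assay system: NIH/3T3 fibroblasts plus reporter T. cruzi. Amount: NIH/3T3 cells, 5,000 per well. Buffer or medium: DMEM, 2% fetal bovine serum. Doses: compound pinned at 50 nL/well, DMSO. Schedule: ≥90 h infection period, 3 h prior cell attachment. Signal: luminescent β-galactosidase signal after 60 min lysis. Read-out: parasite load inhibition, %.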
Lmaj promast: inhibitors of Leishmania major promastigote growth; 200,000 tested, 9% active; AID 1063; inhibition, % at 10 µM; Leishmania major promastigotes, resazurin fluorescence viability; in the data active means inhibition above about 50%;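 further: promastigotes grown with compound for 44 hours at 28 °C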
HSF1 inh: HSF1 inhibition; NIH3T3-HGL HSE-luciferase, MG132-induced, luminescence 8 h; active compounds read low; 300,000 tested, 0.77% active; activity change, negative = inhibition, % at 7.5 µM (by protocol);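 active means more than half of replicate wells show activity change below -50%, luminescence cut by over half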;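 further: luciferase reports HSF-1 transcriptional activity via heat shock element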
HSF1 activator: increases HSF-1 driven luciferase reporter signal | NIH3T3-HGL HSF-1 luciferase reporter, MG132, 8 h; 100% = twice DMSO control signal | AID 504408 | activation, % at 9 µM | 300,000 tested, 1.7% active;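 active means mean replicate activation of at least 50% with a set share of replicates each reaching 50%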
Hsp70 act: Hsp70 transcriptional activation, primary screen | HeLa Hsp70 promoter luciferase reporter, luminescence; scaled: vehicle 0, proteasome-inhibitor control 100% | activation, % at 10 µM | 200,000 tested, 0.04% active;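 active means activation above the mean across all tested compounds plus 3 SD, cutoff set per campaign, cut at about 5.5% in these data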
A number is an active result; . = inactive; ? = inconclusive; / = no result shown.

SMILES | T cruzi inh | Lmaj promast | HSF1 inh | HSF1 activator | Hsp70 act
Cc1cnc(C(=O)OC(C)C(=O)NC2CCCc3ccccc32)cn1 (stereo not given) | . | / | . | . | /
CCOCCCNCc1ccc(OC)c(OC)c1 | . | 80 | . | . | .
CC(NCc1cc(Br)ccc1OCC(=O)NCc1ccccc1)c1ccccc1 (stereo not given) | 60 | 98 | . | . | .
CCC1(C(=O)OC)CCc2c(cc(OC)c3ccccc23)C1=O (stereo not given) | . | / | . | . | /
CCOC(=O)c1sc2nc(CSc3ccccc3)nc(NCCN(C)C)c2c1C | . | 93 | . | . | .
O=C(NNc1c2ccccc2nc2ccccc12)c1ccccc1Cl | . | / | . | . | /
CCC(C)(C)n1nnnc1C(c1cccc(C#N)c1)N1CCN(c2cc(C)ccc2C)CC1 (stereo not given) | 61 | / | . | . | /
CC(OC(=O)c1cc(-c2cccnc2)nc2ccccc12)C(=O)Nc1ccc2ccccc2c1 (stereo not given) | . | 75 | . | . | .
O=[N+]([O-])c1cc(S(=O)(=O)N2CCCCC2)ccc1NCCCN1CCOCC1 | . | 75 | . | . | .
Cc1cc(C(=O)COC(=O)c2n[nH]c3ccccc23)c(C)n1CC1CCCO1 (stereo not given) | . | . | -80 | . | .
CC1(C)CC(=O)c2sc(NC(=O)c3ccccc3)nc2C1 | . | . | . | 54 | .
CN1CCN(S(=O)(=O)c2cccc(C(=O)Nc3cc(Cl)ccc3N3CCOCC3)c2)CC1 | . | / | . | . | /
C/C(Cn1cnc([N+](=O)[O-])n1)=N/NC(=O)COc1ccccc1Cl | 56.0 | . | . | . | .
CCN(Cc1ccccc1)S(=O)(=O)c1ccc(C(=O)Nc2nnc(-c3ccccc3OC)o2)cc1 | 62 | 99 | . | . | .
COC(=O)Cc1cc(=O)oc2cc(O)ccc12 | . | . | . | . | .
Cc1ccc(NC(=S)NC2CCN(Cc3ccccc3)CC2)cc1 | . | 100 | . | . | .
Cc1nnc2n(c1=O)N=C(c1ccc(Cl)cc1)CS2 | . | 80 | . | . | .
CC(Cc1ccccc1)C(=O)NCc1ccncc1 (stereo not given) | . | . | . | . | .
COc1ccc(NC(=O)c2ccc3ccccc3c2)cc1 | . | / | . | 62 | /
CN1CCN(CC(=O)N(C)c2nc(-c3ccccc3)cs2)CC1 | . | 94 | . | . | .
O=C1c2ccccc2C(=O)N1CCCCN1CCN(CCCCN2C(=O)c3ccccc3C2=O)CC1 | / | . | / | / | .
CC(N1CCOC1=O)S(=O)(=O)c1ccccc1 (stereo not given) | . | . | -76 | . | .
CCOc1ccc(S(=O)(=O)Nc2cc(S(=O)(=O)N(CC)CC)ccc2N2CCCC2)cc1 | . | 94.8 | . | . | .
CC(C)(C)C(=O)/C(=C\c1ccc([N+](=O)[O-])cc1)n1cncn1 | ? | 100.3 | ? | . | .
O=C(Nc1ccc(S(=O)(=O)N2CCOCC2)cc1)c1ccco1 | . | . | . | . | .
SMILES | T cruzi inh | Lmaj promast | HSF1 inh | HSF1 activator | Hsp70 act
O=C1C(Cl)=C(Nc2ccc3cn[nH]c3c2)C(=O)c2ccccc21 | 59 | / | -90 | . | /
CCNc1ccc(Br)cc(C(=O)/C=C/c2ccc(Cl)cc2Cl)c1=O | . | 98 | . | . | .
NC(=O)CN(c1ccc(Cl)cc1)S(=O)(=O)c1ccccc1 | . | . | . | . | .
CCc1ccc(N=c2c([N+](=O)[O-])nn(-c3ccccc3)n2O)cc1 | 56 | 88 | . | . | .
Cc1cc(=O)oc2cc(OCC(=O)Nc3ccc(N4CCC(C)CC4)cc3)ccc12 | . | / | . | . | /
Cn1c(SCC(=O)NC2CCCCCC2)nnc1-c1ccco1 | . | / | . | . | /
CC1CCN(S(=O)(=O)c2cccc(C(=O)N3CCN(c4ccc(F)cc4)CC3)c2)CC1 | . | / | . | . | /
OCCCNCc1ccc(-c2ccccc2)cc1 | . | 91.8 | . | . | .
Cc1nc(C)c(C(=O)N2CCCC(C(=O)c3ccc(Cl)cc3C)C2)s1 (stereo not given) | . | / | . | . | /
CC(c1ccco1)N(C(=O)c1ccccc1NS(=O)(=O)c1cccc([N+](=O)[O-])c1)c1ccccn1 (stereo not given) | . | . | . | . | .
Cc1ccccc1NS(=O)(=O)c1cc(C(=O)NCc2ccncc2)ccc1Cl | . | / | . | . | /
O=C(NC1CCCCC1)c1ccc(S(=O)(=O)c2ccccc2Cl)c([N+](=O)[O-])c1 | . | . | . | . | .
O=C(COc1ccc(S(=O)(=O)N2CCOCC2)cc1)NCCCn1ccnc1 | . | / | . | . | /
Brc1ccc(OCc2cn3ccccc3n2)cc1 | . | . | . | 83 | .
CCCc1ccc(S(=O)(=O)NCCc2ccncc2)cc1 | . | . | . | . | .
COCCN1CN(S(=O)(=O)c2ccc(Cl)cc2)c2nc3ccccc3nc21 | . | 77.1 | . | . | .
COc1ccc(NC(=O)CSc2nnnn2Cc2ccccc2)cc1 | . | . | . | . | .
Cc1cccc(N(CC(=O)NC2CCCC2)C(=O)CCC(=O)Nc2ccccn2)c1 | . | / | . | . | /
Cc1ccccc1NC(=S)N1CCCC(c2nc3ccccc3[nH]2)C1 (stereo not given) | 71.6 | . | . | . | .
COc1cccc(CNC(=O)COc2ccc(C(=O)c3ccccc3)cc2)c1 | . | / | . | . | /
CC(C)Oc1cccc(C(=O)C2CCCN(Cc3ccc(Oc4ncccn4)cc3)C2)c1 (stereo not given) | 66 | 79 | . | . | .
Cc1ccccc1Cn1nc(C)c(NC(=O)C2c3ccccc3Oc3ccccc32)c1C | . | 84 | . | 70 | .
Cc1nn(CC(=O)N2CCN(c3ccccc3)CC2)c(=O)c2cccn12 | . | / | . | . | /
COc1ccccc1NS(=O)(=O)c1cc(NC(=O)c2cccs2)ccc1N1CCCCC1 | 59.1 | . | . | . | .
COc1ccccc1/C=C(/NC(=O)c1ccc(Cl)cc1Cl)C(=O)O | . | . | . | . | .
SMILES | T cruzi inh | Lmaj promast | HSF1 inh | HSF1 activator | Hsp70 act
COc1ccccc1C(=O)C1CCCN(Cc2ccc(Oc3ncccn3)cc2)C1 (stereo not given) | 73 | . | . | . | .
Cc1ccc(-c2nn(-c3ccccc3)cc2C(=O)N2CCN(c3ccccn3)CC2)cc1 | . | . | . | . | .
COc1ccc(NC(=O)c2cc([N+](=O)[O-])ccc2O)cc1 | . | . | -73.5 | . | .
CCOC(=O)C(C)CC(C)C(=O)N1CCOCCOCCN(C(=O)C(C)CC(C)C(=O)OCC)CCOCC1 (stereo not given) | . | . | . | . | .
CCOc1ccc(N(CC(=O)Nc2ccccc2OCC)S(=O)(=O)c2c(C)noc2C)cc1 | . | / | . | . | /
COc1cc(SC)ccc1C(=O)NCC1CCCO1 (stereo not given) | . | . | -74.0 | . | .
CCn1c(SCC(=O)Nc2nncs2)nnc1-c1ccco1 | . | / | . | . | /
COc1cccc(-c2nnc3n2N=C(C(C)(C)C)CS3)c1 | . | . | -63 | . | .
